Measured values of several laboratories.
Lines come from different studies, so protocols differ.

COc1ccc2nccc(N3CCc4c(cc(Cn5ccnc5)cc4-c4cn(C)nc4C(F)(F)F)C3=O)c2c1 — Cmax (male CD-1 mouse, plasma; oral, 50 mg/kg): 8940 ng/mL
CCc1ccc(Cc2cc([C@@H]3O[C@H](CO)[C@@H](O)[C@H](O)[C@H]3O)cc3c2CCC3)cc1 — Cmax (male C57BL/6 mouse, plasma; oral, 3 mg/kg): 1830 ng/mL
CNC(=O)[C@H](Cc1c[nH]cn1)NC(=O)CN(CCCc1ccccc1)CC(=O)O — Cmax (male C57BL/6 mouse, plasma; intraperitoneal, 30 mg/kg): 11000 ng/mL
Nc1ncc(-c2ccncc2)nc1Nc1ccc2[nH]ccc2c1 — Cmax (male C57BL/6 mouse, plasma; oral, 30 mg/kg): 7 µM
C=CC(=O)N1CC2CC(n3nc(-c4ccc(C(=O)Nc5ccccn5)cc4)c4c(N)ncnc43)CC2C1 (centres unmarked) — Cmax (SCID mouse, plasma; oral, 1 mg/kg): 61.8 ng/mL
COc1ccc2c3c1O[C@H]1C[C@@H](OC(=O)c4ccccc4)C=C[C@@]31CCN(C)C2 — Cmax (mouse, brain; intravenous, 3 mg/kg): 4810 ng/g
CC(C)(C)c1ccc(O)c(CN(Cc2cc(C(C)(C)C)ccc2O)C2CCC(NC(N)=O)CC2)c1 (centres unmarked) — Cmax (male C57BL/6 mouse, brain; intraperitoneal, 25 mg/kg, single dose): 1610 ng/g
NS(=O)(=O)c1ccc(-c2cc(Nc3ccc(OC(F)(F)F)cc3)ncn2)cc1 — Cmax (male BALB/c mouse, plasma; oral, 20 mg/kg): 2000 ng/mL
CNC(=O)c1cc(Oc2ccc(NC(=O)Nc3ccc(Cl)c(C(F)(F)F)c3)c(F)c2)ccn1 — Cmax (male mouse, plasma; oral, 10 mg/kg, single dose): 3300 ng/mL
CC(C)(O)c1cn(-c2ccc(-c3cc(F)c(CO)c(S(C)(=O)=O)c3)cc2F)c(C(C)(C)c2c(Cl)cccc2Cl)n1 — Cmax (male C57BL/6 mouse, serum; oral, 10 mg/kg): 0.71 µM
COc1ccc(C(O)COc2ccc(-c3csc(-c4ccc(OCC(O)c5ccc(OC)c(OC)c5)cc4)n3)cc2)cc1OC (centres unmarked) — Cmax (C57BL/6 mouse, plasma; oral, 30 mg/kg): 5980 ng/mL
O=C(NO)c1ccc(CN(c2cnccn2)c2cnccn2)cc1 — Cmax (male C57BL/6 mouse, plasma; oral, 200 mg/kg, multiple doses, once daily, tumour-bearing): 300 ng/mL
CC[C@H](C)[C@@H]1NC(=O)[C@@](C)(NC(=O)[C@H](CCCNC(=N)N)NC(=O)[C@H](CC(C)C)NC(=O)[C@@H](NC(=O)[C@H](CCC(N)=O)NC(=O)[C@H](CC(C)C)NC(C)=O)[C@@H](C)O)CCCC=CCCC[C@@](C)(C(=O)N[C@@H](CC(C)C)C(=O)N[C@@H](Cc2ccc3ccccc3c2)C(N)=O)NC(=O)[C@H](CCCNC(=N)N)NC(=O)[C@H](CCC(N)=O)NC1=O — Cmax (male BALB/c mouse, plasma; intravenous, 5 mg/kg): 41 µM
Cc1nc(-c2cnc(NC(C)C)n(C)c2=O)ccc1Oc1ccnc(-c2cnn(C)c2)c1 — Cmax (female mouse, plasma; oral, 7.5 mg/kg, single dose): 4450 ng/mL
C[C@H](NC(=O)C(C)(C)Oc1ccc(C(F)(F)F)cn1)[C@@H](Cc1ccc(Cl)cc1)c1cccc(C#N)c1 — Cmax (mouse, plasma; oral, 6 µmol/kg, single dose): 0.7 µM
COc1nc(-c2cc(C)c(N[C@@H](C)c3c(F)cc(F)cc3F)nn2)ccc1-n1cnc(C)c1 — Cmax (male CD-1 mouse, plasma; intravenous, 1 mg/kg, single dose): 858 ng/mL
CNC(=O)c1cc(OC)cc2c(N3CCc4c(cc(Cn5ccnc5)cc4-c4cn(C)nc4C(F)(F)F)C3=O)ccnc12 — Cmax (male CD-1 mouse, plasma; oral, 50 mg/kg): 46100 ng/mL
